Data as given in ChEMBL document CHEMBL4689842, “EUbOPEN Chemogenomics Library wave 1” (2021).
Where “and” joins values, the source holds several entries; their conditions need not be identical. Equal entries are not always repeated.

Columns and labels:
Type in all cases: toxicity, cell-based
[1] = system: Fibroblast; test: Multiplex assay against human fibroblast; conditions: 10 µM, compound concentration 10 uM
In short: (§1)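 Live cells carried four stains from seeding: Hoechst33342, BioTracker Green Microtubule Cytoskeleton Dye, MitoTracker Red and Annexin V Alexa Fluor 680. They were imaged on a CQ1 microscope at 37°C and 5% CO2 after compound addition. Using CellPathfinder machine-learning gating, cells were split into Hoechst high-intensity objects or normal cells, normal cells into healthy, pyknosed or fragmented nuclei, and pyknosed cells into mitotic or apoptotic; tubulin, mitochondrial-mass and membrane-permeability phenotypes are per cents of healthy-nucleus cells.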

[2] = system: HEK-293T; test: Multiplex assay against HEK293T; conditions: human, 10 µM, compound concentration 10 uM; in short: as §1;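 for Population Tubulin-Different-Phenotype (%): share of the cells with healthy nuclei that show this phenotype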
[3] = system: U2OS; test: Multiplex assay against U2OS; conditions: human, 10 µM, compound concentration 10 uM; in short: as §1
[4] = system: HEK-293T; test: Incucyte cell viability with HEK293T; conditions: human, 10 µM, compound concentration 10 uM; note: filed as whole numbers so only -1 and 0 and 1 occur
[5] = system: Fibroblast; test: Incucyte cell viability with human fibroblast; conditions: 10 µM, compound concentration 10 uM; note: filed as whole numbers so only -1 and 0 and 1 occur
[6] = system: U2OS; test: Incucyte cell viability with U2OS; conditions: human, 10 µM, compound concentration 10 uM; note: filed as whole numbers so only -1 and 0 and 1 occur
[7] = 0 h, replicate number 1, timepoint 0 hours
[8] = 6 h, replicate number 1, timepoint 6 hours
[9] = 12 h, replicate number 1, timepoint 12 hours
[10] = 18 h, replicate number 1, timepoint 18 hours
[11] = 24 h, replicate number 1, timepoint 24 hours

## O=C(O)c1ccc2c(c1)nc(Nc1cccc(Cl)c1)c1ccncc12 [SILMITASERTIB]
[1]; 12 h, replicate 1
  Population Apoptotic (%): 75% and 73%
  Population Fragmented Nuclei (%): 29% and 31%
  Population Healthy Nuclei (%): 56% and 60%
  Population Hoechst High Intensity Objects (%): 20% and 12%
  Population Membrane Permeable-Phenotype (%): 10% and 4%
  Population Mitochondria Different-Phenotype (%): 2% and 3%
  Population Mitotic Cells (%): 25% and 26%
  Population Normal (%): 79% and 87%
  Population Pyknosed Nuclei (%): 14% and 7%
  Population Tubulin-Different-Phenotype (%): 6% and 4%
  Total Cell Count: 314 and 234
[1]; 12 h, replicate 2
  Population Apoptotic (%): 33% and 60%
  Population Fragmented Nuclei (%): 60% and 64%
  Population Healthy Nuclei (%): 33% and 25%
  Population Hoechst High Intensity Objects (%): 30% and 32%
  Population Membrane Permeable-Phenotype (%): 17% and 15%
  Population Mitochondria Different-Phenotype (%): 11% and 7%
  Population Mitotic Cells (%): 66% and 40%
  Population Normal (%): 69% and 67%
  Population Pyknosed Nuclei (%): 5% and 9%
  Population Tubulin-Different-Phenotype (%): 29% and 23%
  Total Cell Count: 73 and 76
[1]; 24 h, replicate 1
  Population Apoptotic (%): 53%
  Population Fragmented Nuclei (%): 32% and 26%
  Population Healthy Nuclei (%): 53% and 60%
  Population Hoechst High Intensity Objects (%): 19% and 17%
  Population Membrane Permeable-Phenotype (%): 5%
  Population Mitochondria Different-Phenotype (%): 2%
  Population Mitotic Cells (%): 46%
  Population Normal (%): 80% and 82%
  Population Pyknosed Nuclei (%): 14% and 13%
  Total Cell Count: 314 and 235
[1]; 24 h, replicate 2
  Population Apoptotic (%): 66% and 50%
  Population Fragmented Nuclei (%): 62%
  Population Healthy Nuclei (%): 26% and 29%
  Population Hoechst High Intensity Objects (%): 27% and 33%
  Population Membrane Permeable-Phenotype (%): 14% and 6%
  Population Mitotic Cells (%): 33% and 50%
  Population Normal (%): 72% and 66%
  Population Pyknosed Nuclei (%): 11% and 7%
  Population Tubulin-Different-Phenotype (%): 21% and 31%
  Total Cell Count: 73 and 81
[2]; 12 h, replicate 1
  Population Apoptotic (%): 24% and 17%
  Population Fragmented Nuclei (%): 14% and 17%
  Population Healthy Nuclei (%): 67% and 65%
  Population Hoechst High Intensity Objects (%): 10% and 15%
  Population Membrane Permeable-Phenotype (%): 8% and 6%
  Population Mitochondria Different-Phenotype (%): 5% and 4%
  Population Mitotic Cells (%): 76% and 82%
  Population Normal (%): 89% and 84%
  Population Pyknosed Nuclei (%): 17%
  Population Tubulin-Different-Phenotype (%): 7% and 6%
  Total Cell Count: 624 and 579
[2]; 12 h, replicate 2
  Population Apoptotic (%): 11% and 7%
  Population Fragmented Nuclei (%): 8% and 10%
  Population Healthy Nuclei (%): 84% and 85%
  Population Hoechst High Intensity Objects (%): 3% and 2%
  Population Membrane Permeable-Phenotype (%): 4% and 1%
  Population Mitochondria Different-Phenotype (%): 9%
  Population Mitotic Cells (%): 88% and 92%
  Population Normal (%): 96% and 97%
  Population Pyknosed Nuclei (%): 6% and 3%
  Total Cell Count: 1391 and 1841
[2]; 24 h, replicate 1
  Population Apoptotic (%): 28% and 16%
  Population Fragmented Nuclei (%): 14%
  Population Healthy Nuclei (%): 77% and 74%
  Population Hoechst High Intensity Objects (%): 6% and 14%
  Population Membrane Permeable-Phenotype (%): 10%
  Population Mitochondria Different-Phenotype (%): 5% and 3%
  Population Mitotic Cells (%): 71% and 84%
  Population Normal (%): 93% and 85%
  Population Pyknosed Nuclei (%): 8% and 9%
  Population Tubulin-Different-Phenotype (%): 5% and 15%
  Total Cell Count: 718 and 592
[2]; 24 h, replicate 2
  Population Apoptotic (%): 9% and 4%
  Population Fragmented Nuclei (%): 15% and 30%
  Population Healthy Nuclei (%): 79% and 67%
  Population Hoechst High Intensity Objects (%): 7% and 4%
  Population Membrane Permeable-Phenotype (%): 9% and 4%
  Population Mitochondria Different-Phenotype (%): 6% and 0%
  Population Mitotic Cells (%): 90% and 95%
  Population Normal (%): 92% and 95%
  Population Pyknosed Nuclei (%): 4% and 1%
  Total Cell Count: 1562 and 3163
[3]; 12 h, replicate 1
  Population Apoptotic (%): 50% and 36%
  Population Fragmented Nuclei (%): 5%
  Population Healthy Nuclei (%): 87% and 85%
  Population Hoechst High Intensity Objects (%): 4%
  Population Membrane Permeable-Phenotype (%): 11% and 8%
  Population Mitotic Cells (%): 50% and 63%
  Population Normal (%): 95%
  Population Pyknosed Nuclei (%): 7%
  Population Tubulin-Different-Phenotype (%): 19% and 32%
  Total Cell Count: 163 and 151
[3]; 12 h, replicate 2
  Population Apoptotic (%): 33%
  Population Fragmented Nuclei (%): 6% and 8%
  Population Healthy Nuclei (%): 90%
  Population Hoechst High Intensity Objects (%): 6% and 13%
  Population Membrane Permeable-Phenotype (%): 10% and 4%
  Population Mitochondria Different-Phenotype (%): 27% and 26%
  Population Mitotic Cells (%): 66%
  Population Normal (%): 93% and 86%
  Population Pyknosed Nuclei (%): 2% and 4%
  Population Tubulin-Different-Phenotype (%): 31% and 18%
  Total Cell Count: 140 and 110
[3]; 24 h, replicate 1
  Population Apoptotic (%): 23% and 50%
  Population Fragmented Nuclei (%): 9% and 4%
  Population Healthy Nuclei (%): 82% and 91%
  Population Hoechst High Intensity Objects (%): 1% and 3%
  Population Membrane Permeable-Phenotype (%): 14% and 6%
  Population Mitochondria Different-Phenotype (%): 20% and 35%
  Population Mitotic Cells (%): 76% and 50%
  Population Normal (%): 98% and 96%
  Population Pyknosed Nuclei (%): 8% and 4%
  Population Tubulin-Different-Phenotype (%): 33% and 35%
  Total Cell Count: 208 and 206
[3]; 24 h, replicate 2
  Population Apoptotic (%): 25% and 11%
  Population Fragmented Nuclei (%): 8%
  Population Healthy Nuclei (%): 83% and 76%
  Population Hoechst High Intensity Objects (%): 4%
  Population Membrane Permeable-Phenotype (%): 10% and 5%
  Population Mitochondria Different-Phenotype (%): 41%
  Population Mitotic Cells (%): 75% and 88%
  Population Normal (%): 95%
  Population Pyknosed Nuclei (%): 7% and 14%
  Population Tubulin-Different-Phenotype (%): 31% and 30%
  Total Cell Count: 168 and 127
[4]; [7]
  Growth Rate: 0
[4]; [8]
  Growth Rate: 0
[4]; [9]
  Growth Rate: 0
[4]; [10]
  Growth Rate: 0
[4]; [11]
  Growth Rate: 0
[5]; [7]
  Growth Rate: 0
[5]; [9]
  Growth Rate: 1
[5]; [10]
  Growth Rate: 0
[5]; 18 h, replicate number 2, timepoint 18 hours
  Growth Rate: 1
[5]; [11]
  Growth Rate: 0
[5]; 24 h, replicate number 2, timepoint 24 hours
  Growth Rate: 1
[6]; [7]
  Growth Rate: 0
[6]; 0 h, replicate number 2, timepoint 0 hours
  Growth Rate: 1
[6]; [8]
  Growth Rate: 1
[6]; 6 h, replicate number 2, timepoint 6 hours
  Growth Rate: 0
[6]; [9]
  Growth Rate: 0
[6]; [10]
  Growth Rate: 0
[6]; [11]
  Growth Rate: 0
